Measured values: ChEMBL document CHEMBL3351782, “Synthesis and biological evaluation of glaucocalyxin A derivatives as potential anticancer agents” (Eur J Med Chem, 2014)

Assays:
KB [1] = experiment: Antiproliferative activity against human KB cells after 48 hrs by MTT assay; type: functional, cell-based
In short: (§1)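 Cells were seeded at 3 × 10^3 per well and exposed 24 h later, while growing exponentially, to compounds at final concentrations of 1.25 to 40 for 48 h. MTT (5 mg/mL in PBS) was then added for 6 h. The medium was aspirated, the formazan dissolved in DMSO and absorbance read at 570 nm. Survival is relative to untreated cells; IC50 comes from triplicate wells in at least three independent experiments.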

B16 = experiment: Antiproliferative activity against mouse B16 cells after 48 hrs by MTT assay; type: functional, cell-based; details: B16, 48 h; in short: as §1
[2] = Antiproliferative activity against human HL60 cells after 48 hrs by MTT assay; type: functional, cell-based; details: HL-60, 48 h; in short: as §1
[3] = Antiproliferative activity against human HL7702 cells after 48 hrs by MTT assay; type: cell-based; details: L02, 48 h; in short: as §1
[4] = Antiproliferative activity against human SGC7901 cells after 48 hrs by MTT assay; type: functional, cell-based; details: SGC-7901, 48 h; in short: as §1
[5] = Antiproliferative activity against human SMMC7721 cells after 48 hrs by MTT assay; type: functional, cell-based; details: SMMC-7721, 48 h; in short: as §1
A549 = experiment: Antiproliferative activity against human A549 cells after 48 hrs by MTT assay; type: functional, cell-based; details: A549, 48 h; in short: as §1
KB [6] = experiment: Induction of apoptosis in human KB cells assessed as late apoptotic cells level at 40 uM after 48 hrs by Annexin V and propidium iodide staining based flow cytometry (reference value: 4.4%); type: functional
In short: (§2)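 KB cells were plated in 6-well plates at 2.5 × 10^5 cells/mL and treated for 48 h. Adherent and floating cells were pooled, washed twice in PBS and stained with Annexin V and PI in binding buffer for 20 min at room temperature. Samples were read immediately on a FACSCalibur; untreated cells served as control. Values are means ± SE of at least three independent experiments.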

KB [7] = experiment: Prodrug conversion in human KB cells lysates assessed as glaucocalyxin A formation at 500 uM in presence of 10 mM cysteine by LC-HRMS method; type: ADME, cell-based, Lysate
In short: (§3)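 KB cells (5 × 10^6) were lysed by freeze/thaw. DMSO stock prepared just before use was added to lysate already containing cysteine, with DMSO matched in controls, and incubated at 37 °C. Aliquots taken at 30 min and 1 h were mixed with two volumes of acetonitrile and centrifuged (4 °C, 10,000 g, 10 min). They were analysed by LC-HRMS in positive mode using a water + 0.1% formic acid/methanol gradient.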

KB [8] = experiment: Induction of apoptosis in human KB cells assessed as early apoptotic cells level at 40 uM after 48 hrs by Annexin V and propidium iodide staining based flow cytometry (reference value: 7.69%); type: functional; in short: as §2
KB [9] = experiment: Induction of apoptosis in human KB cells assessed as late apoptotic cells level at 20 uM after 48 hrs by Annexin V and propidium iodide staining based flow cytometry (reference value: 4.4%); type: functional; in short: as §2
KB [10] = experiment: Induction of apoptosis in human KB cells assessed as necrotic cells level at 20 uM after 48 hrs by Annexin V and propidium iodide staining based flow cytometry (reference value: 3.64%); type: functional; in short: as §2
KB [11] = experiment: Induction of apoptosis in human KB cells assessed as early apoptotic cells level at 10 uM after 48 hrs by Annexin V and propidium iodide staining based flow cytometry (reference value: 7.69%); type: functional; in short: as §2
[12] = Stability in 80% rat plasma assessed as parent compound remaining at 1 uM at 37 degC after 24 hrs by HPLC method; type: ADME, cell-free; details: read-out: Stability
In short: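 Thawed rat plasma was diluted to 80% v/v with 0.1 M PBS, pH 7.4. Compound was spiked from DMSO stock (1% v/v DMSO final) and held at 37 °C. Aliquots were quenched with two volumes of acetonitrile and centrifuged at 4 °C, 10,000 g, 10 min. Supernatants were run on HPLC with external standard; the result is percent parent remaining at 24 h, mean ± SD, n = 3.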

[13] = Chemical stability in 10 mM pH 7.4 PBS buffer assessed as parent compound remaining at 1 uM at 37 degC after 24 hrs by HPLC method; type: physicochemical; details: read-out: Stability
In short: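 DMSO stock was diluted into pre-warmed 10 mM PBS, pH 7.4, with 1% v/v DMSO final, and incubated at 37 °C. Aliquots were taken at set times and injected directly onto reversed-phase HPLC (ODS column, water + 0.1% TFA eluent, external standard). The result is percent parent remaining after 24 h, mean ± SD, n = 3.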

KB [14] = experiment: Prodrug conversion in human KB cells lysates assessed as formation of cysteine conjugates at 500 uM in presence of 10 mM cysteine by LC-HRMS method; type: ADME, cell-based, Lysate; in short: as §3
KB [15] = experiment: Induction of apoptosis in human KB cells assessed as necrotic cells level at 10 uM after 48 hrs by Annexin V and propidium iodide staining based flow cytometry (reference value: 3.64%); type: functional; in short: as §2
KB [16] = experiment: Induction of apoptosis in human KB cells assessed as viable cells level at 10 uM after 48 hrs by Annexin V and propidium iodide staining based flow cytometry (reference value: 84.3%); type: functional; in short: as §2
KB [17] = experiment: Induction of apoptosis in human KB cells assessed as viable cells level at 40 uM after 48 hrs by Annexin V and propidium iodide staining based flow cytometry (reference value: 84.3%); type: functional; in short: as §2
KB [18] = experiment: Induction of apoptosis in human KB cells assessed as necrotic cells level at 40 uM after 48 hrs by Annexin V and propidium iodide staining based flow cytometry (reference value: 3.64%); type: functional; in short: as §2
KB [19] = experiment: Induction of apoptosis in human KB cells assessed as viable cells level at 20 uM after 48 hrs by Annexin V and propidium iodide staining based flow cytometry (reference value: 84.3%); type: functional; in short: as §2
KB [20] = experiment: Induction of apoptosis in human KB cells after 48 hrs by Annexin V and propidium iodide staining based flow cytometry; type: functional, cell-based; in short: as §2
KB [21] = experiment: Induction of apoptosis in human KB cells assessed as late apoptotic cells level at 10 uM after 48 hrs by Annexin V and propidium iodide staining based flow cytometry (reference value: 4.4%); type: functional; in short: as §2
KB [22] = experiment: Induction of apoptosis in human KB cells assessed as early apoptotic cells level at 20 uM after 48 hrs by Annexin V and propidium iodide staining based flow cytometry (reference value: 7.69%); type: functional; in short: as §2

Structure (SMILES) | IC50 (KB [1]) [µM] | IC50 (B16) [µM] | IC50 [2] [µM] | IC50 [4] [µM] | IC50 [5] [µM] | IC50 (A549) [µM] | also measured
CC1(C)C(=O)CC[C@]2(C)[C@@H]1C[C@@H](O)[C@]13C(=O)C(CNC4CCCCC4)[C@H](CC[C@@H]21)[C@H]3O (some centres not stated) | 11.3 | 5.66 | 9.35 | 20.7 | 15.2 | 11.1 | IC50 [3]: 8.95 µM
Cc1cccc(NCC2C(=O)[C@@]34[C@H](O)C[C@@H]5C(C)(C)C(=O)CC[C@@]5(C)[C@@H]3CC[C@@H]2[C@H]4O)c1 (some centres not stated) | 29.6 | 14.4 | 13.5 | 38.7 | 20.7 | 28.3 | –
CC1(C)C(=O)CC[C@]2(C)[C@@H]1C[C@@H](O)[C@]13C(=O)C(CNc4ccccc4Br)[C@H](CC[C@@H]21)[C@H]3O (some centres not stated) | 13.9 | 15.2 | 12.5 | 33.5 | 28.4 | 32.6 | –
Cc1ccccc1NCC1C(=O)[C@@]23[C@H](O)C[C@@H]4C(C)(C)C(=O)CC[C@@]4(C)[C@@H]2CC[C@@H]1[C@H]3O (some centres not stated) | 23.4 | 19.2 | 18.1 | 38.4 | 22.2 | 24.7 | –
CC1(C)C(=O)CC[C@]2(C)[C@@H]1C[C@@H](O)[C@]13C(=O)C(CNc4ccccc4F)[C@H](CC[C@@H]21)[C@H]3O (some centres not stated) | 11.2 | 9.59 | 15.6 | 24.3 | 14.5 | 20.6 | –
O=c1[nH]cc(F)c(=O)[nH]1 [FLUOROURACIL] | 53.5 | 17.9 | 27 | 59.9 | 67.7 | 51.6 | –
CC1(C)C(=O)CC[C@]2(C)[C@@H]1C[C@@H](O)[C@]13C(=O)C(CNc4ccc(C(=O)O)cc4)[C@H](CC[C@@H]21)[C@H]3O (some centres not stated) | 6.13 | 6.79 | 10.5 | 22.3 | 16.8 | 11.7 | IC50 [3]: 35.4 µM
CC1(C)C(=O)CC[C@]2(C)[C@@H]1C[C@@H](O)[C@]13C(=O)C(CNc4ccccc4)[C@H](CC[C@@H]21)[C@H]3O (some centres not stated) | 31 | 11.5 | 15.1 | 32.6 | 48 | 37.2 | –
COc1ccc(NCC2C(=O)[C@@]34[C@H](O)C[C@@H]5C(C)(C)C(=O)CC[C@@]5(C)[C@@H]3CC[C@@H]2[C@H]4O)cc1 (some centres not stated) | 6.41 | 12.1 | 5.7 | 22.4 | 18 | 13.6 | –
CC1(C)C(=O)CC[C@]2(C)[C@@H]1C[C@@H](O)[C@]13C(=O)C(CNc4cccc(C#N)c4)[C@H](CC[C@@H]21)[C@H]3O (some centres not stated) | 8.08 | 18.2 | 23.2 | 24.4 | 19.1 | 21.3 | –
CC1(C)C(=O)CC[C@]2(C)[C@@H]1C[C@@H](O)[C@]13C(=O)C(CNc4ccc(Cl)cc4)[C@H](CC[C@@H]21)[C@H]3O (some centres not stated) | 6.54 | 9.4 | 14.1 | 21.2 | 14.1 | 15.8 | –
CC1(C)C(=O)CC[C@]2(C)[C@@H]1C[C@@H](O)[C@]13C(=O)C(CNc4ccc(Br)cc4)[C@H](CC[C@@H]21)[C@H]3O (some centres not stated) | 6.31 | 10.9 | 14.6 | 25.4 | 18.1 | 19.2 | –
CC1(C)C(=O)CC[C@]2(C)[C@@H]1C[C@@H](O)[C@]13C(=O)C(CNc4ccccc4Cl)[C@H](CC[C@@H]21)[C@H]3O (some centres not stated) | 11 | 16.7 | 23 | 28.6 | 32.3 | 21.6 | –
CC1(C)C(=O)CC[C@]2(C)[C@@H]1C[C@@H](O)[C@]13C(=O)C(CNc4ccc(F)cc4)[C@H](CC[C@@H]21)[C@H]3O (some centres not stated) | 12.3 | 12.9 | 17.8 | 34.2 | 19.8 | 22.7 | –
Cc1ccc(NCC2C(=O)[C@@]34[C@H](O)C[C@@H]5C(C)(C)C(=O)CC[C@@]5(C)[C@@H]3CC[C@@H]2[C@H]4O)cc1 (some centres not stated) | 7.22 | 8.54 | 8.92 | 16.1 | 12.2 | 10.6 | Activity (KB [6]): 15.6%; Drug metabolism (KB [7]): metabolite_detected; Activity (KB [8]): 23.4%; Activity (KB [9]): 5.42%; Activity (KB [10]): 4.13%; Activity (KB [11]): 14.5%; remaining at 24 h, 1 µM [12]: 86.4%; remaining at 24 h, 1 µM [13]: 104%; Retention_time (KB [14]): 2.52 min; Activity (KB [15]): 3.19%; Activity (KB [16]): 77.9%; IC50 [3]: 21.1 µM; Activity (KB [17]): 49%; Activity (KB [18]): 11.9%; Activity (KB [19]): 69.9%; Activity (KB [20]): Dose-dependent effect; Activity (KB [21]): 4.46%; Activity (KB [22]): 20.5%
CC(=O)c1ccc(NCC2C(=O)[C@@]34[C@H](O)C[C@@H]5C(C)(C)C(=O)CC[C@@]5(C)[C@@H]3CC[C@@H]2[C@H]4O)cc1 (some centres not stated) | 12.6 | 18.3 | 11.7 | 31.9 | 26.1 | 21.8 | –
CC1(C)C(=O)CC[C@]2(C)[C@@H]1C[C@@H](O)[C@]13C(=O)C(CNc4ccc(S(=O)(=O)c5ccccc5)cc4)[C@H](CC[C@@H]21)[C@H]3O (some centres not stated) | 5.64 | 10.5 | 15.3 | 15.5 | 14.1 | 13.7 | –
